{"data": "Assay results pooled from the literature", "cell line": "A549", "effect on": "cell growth or viability", "note": "Protocols differ between the studies behind these lines."}
{"SMILES": "Cc1ccc(NC(=O)CSc2nnc(Cn3cnc4c3c(=O)n(C)c(=O)n4C)n2-c2ccccc2)c(C)c1", "method": "MTT", "IC50 [µM]": 7.39}
{"SMILES": "CCCCC[C@H](O)CC(=O)CCc1ccc(O)c(OC)c1", "method": "SRB", "IC50 [µM]": 208}
{"SMILES": "CNC(=O)c1cc(Oc2ccc(NC(=O)Nc3ccc(Cl)c(C(F)(F)F)c3)cc2)ccn1", "method": "MTT", "time": "72 h", "IC50 [µM]": 2.12}
{"SMILES": "COc1cccc(NC(=O)CN2C(=O)/C(=C/c3ccc(F)cc3)SC2=S)c1", "method": "MTT", "IC50 [µM]": 14.4}
{"SMILES": "CC1=C(O)C(=O)C=C2C1=CC=C1[C@@]2(C)CC[C@@]2(C)[C@@H]3C[C@](C)(C(=O)OCCCOc4ccccc4)CC[C@]3(C)CC[C@]12C", "method": "MTT", "time": "48 h", "IC50 [µM]": 5.39}
{"SMILES": "COc1cc2ncnc(Nc3ccc(F)c(Cl)c3)c2cc1NC(=O)N/N=C/CN1CCCC1", "method": "MTT", "time": "72 h", "IC50 [µM]": 5.67}
{"SMILES": "CC(C)(C)NC(=O)NNC(=O)c1ccc(Nc2nccc(-c3ccccn3)n2)cc1", "method": "MTT", "IC50 [µM]": "> 40"}
{"SMILES": "COc1nc(OCc2cccc(-c3ccccc3)c2C)ccc1CNCCNC(C)=O", "method": "MTT", "IC50 [µM]": 4.6}
{"SMILES": "COCCCOc1ccnc(COc2ccc(NC(=O)Nc3ccc(Cl)c(C(F)(F)F)c3)cc2)c1C", "method": "MTT", "time": "72 h", "IC50 [µM]": 6.19}
{"SMILES": "COc1cccc2c1C(=O)c1c(O)c3c(c(O)c1C2=O)C[C@@](O)(C(=O)CO)C[C@@H]3O[C@H]1C[C@H](N)[C@H](O)[C@H](C)O1", "method": "MTT", "time": "48 h", "IC50 [µM]": 5.06}
{"SMILES": "COc1ccc2c(c1)/C(=N/NC(=O)c1cc3ccccc3[nH]1)C(=O)N2C", "IC50 [µM]": 1.93}
{"SMILES": "COc1ccccc1/C=C/CNCC(O)COc1ccncc1 (stereo not shown)", "method": "CCK-8", "time": "72 h", "IC50 [µM]": "> 100"}
{"SMILES": "Cc1cc(C)n(-c2nc(NN=Cc3c[nH]c4ccccc34)nc(Nc3ccc(Br)cc3)n2)n1", "method": "SRB", "time": "72 h", "IC50 [µM]": 6.1}
{"SMILES": "COc1cc2ncnc(Nc3ccc(F)c(Cl)c3)c2cc1NC(=O)N/N=C/c1cccn1CCCN1CCCC1", "method": "MTT", "time": "72 h", "IC50 [µM]": 2.45}
{"SMILES": "COc1cccc2c1C(=O)c1c(O)c3c(c(O)c1C2=O)C[C@@](O)(C(=O)CO)C[C@@H]3O[C@H]1C[C@H](N)[C@H](O)[C@H](C)O1", "time": "48 h", "IC50 [µM]": 0.56}
{"SMILES": "C=CC(=O)Nc1cccc(Oc2nc(Nc3ccc(N4CCN(C)CC4)cc3)nc3ccsc23)c1", "method": "MTT", "IC50 [µM]": 4.22}
{"SMILES": "O=C(N/N=C/CN1CCOCC1)Nc1cc2c(Nc3ccc(F)c(Cl)c3)ncnc2cc1O[C@H]1CCOC1", "method": "MTT", "time": "72 h", "IC50 [µM]": 5.62}
{"SMILES": "COc1ccccc1OCCNCC(O)COc1cccc2[nH]c3ccccc3c12 (stereo not shown)", "method": "CCK-8", "time": "72 h", "IC50 [µM]": 22.9}
{"SMILES": "Nc1ccc(-c2csc(Nc3ccc4c(O)ncnc4c3)n2)cc1", "method": "MTT", "IC50 [µM]": 29.6}
{"SMILES": "CCOC(=O)/C=C1\\S/C(=N\\C(=O)c2ccc3ccccc3c2)N(C2CCCCC2)C1=O", "time": "48 h", "IC50 [µM]": 13.8}
{"SMILES": "COc1cc(N(C)CCN(C)C)c(NC(=O)/C=C/C(C)C)cc1Nc1nc(N2CCc3sccc3C2)c2sccc2n1", "method": "MTT", "IC50 [µM]": "> 50"}
{"SMILES": "Cc1ccc(C)n1-c1ccc(-c2nnco2)cc1", "method": "MTT", "time": "72 h", "IC50 [µM]": 226}
